# Rows were chosen to be rich in hits. Some 1.7% of all compounds tested hit in one or more screens of this group.
# DNMT1 block: human DNMT1 methyltransferase inhibitors, primary screen, biochemical, molecular beacon, fluorescence, HinP1I cleavage, uHTS; actives 0.83% (n = 360,000); inhibition (reported as % activation of signal), % at 10 µM; DNA (cytosine-5)-methyltransferase 1 (Homo sapiens), P26358; AID 588458, 2011; in the data active = inhibition above about 50%
# LMPTP block: LMPTP phosphatase inhibitors, primary screen, biochemical, fluorescence intensity, uHTS; inhibition, % at 20 µM; actives 0.22% (n = 360,000); AID 651560, 2012; Low molecular weight phosphotyrosine protein phosphatase (Homo sapiens), P24666; recombinant LMPTP-A, OMFP fluorogenic substrate;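 active = compounds that cut the enzyme signal by at least half of the control window in the single-dose screen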;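 note: plate controls were DMSO wells with enzyme plus substrate for no effect and substrate without enzyme for full effect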
#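 Assay system: LMPTP-A, protein tyrosine phosphatase of low molecular weight / Medium: pH 6.0 Bis-Tris buffer with DTT and Triton X-100 / Schedule: 50 min enzyme reaction at room temperature, protected from light / Measured by: endpoint fluorescence intensity from OMFP dephosphorylation / Read-out basis: % inhibition relative to no-enzyme and uninhibited control wells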
# STEP inh: STEP phosphatase inhibitors, primary screen, biochemical, fluorescence intensity, uHTS. recombinant STEP, OMFP fluorogenic substrate. Tyrosine-protein phosphatase non-receptor type 5 (Homo sapiens), P54829. actives 0.25% (n = 360,000). inhibition, % at 20 µM;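 active = inhibition at 20 µM, scaled per plate between control wells, above about 37%, limit read from the data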;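 note: 0% = DMSO with enzyme and substrate and 100% = substrate only without enzyme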
#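 Material: STEP (striatal-enriched tyrosine phosphatase) enzyme, cell-free; Compound dosing: 20 µM single dose in 1% DMSO; Technique: fluorescence read at 480 nm ex / 540 nm em; Times: reaction 20 min, ambient temperature; Medium: 50 mM Bis-Tris pH 6.0 with 2.5 mM DTT and 0.005% Tween 20; Also added: OMFP at 25 µM.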
# Scp-1 inhibitor: Scp-1 phosphatase inhibitors, primary screen, biochemical, colorimetric, uHTS | inhibition, % at 20 µM | Recombinant Scp1, phosphopeptide, malachite green phosphate absorbance | AID 493091, 2011 | Carboxy-terminal domain RNA polymerase II polypeptide A small phosphatase 1 (Homo … | actives 0.88% (n = 340,000);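 active = inhibition above about 50% at 20 µM, limit read from the data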;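 note: plate controls were DMSO wells with enzyme for no effect and wells lacking enzyme for full effect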
#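 Assay system: SCP-1 catalytic fragment, aa 76-261 | Buffer or medium: Tris acetate buffer pH 5.5 with MgCl2 and Tween-20 | Compound: One concentration, 20 µM, with 1.0% DMSO | Also added: Phospho 17-mer peptide substrate | Signal: Absorbance at 630 nm | Incubation: 45 min enzyme reaction at room temperature | Measure: % inhibition of SCP-1 phosphate liberation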
# SUMO1-SIM PPI: modulators of SUMO1 protein-protein interactions, primary screen, biochemical, uHTS; Small ubiquitin-related modifier 1 (Homo sapiens), P63165; SUMO1 binding to a labelled peptide, TR-FRET, 1 h; inhibition, % at 20 µM; actives 0.33% (n = 360,000); in the data active = inhibition above about 37%
# Scp1 confirm: Scp-1 phosphatase inhibitors, retest, confirmation, biochemical, colorimetric, single concentration. shares compounds with Scp-1 inhibitor. recombinant SCP-1 catalytic domain, phosphate release, malachite green absorbance. inhibition, % at 20 µM. actives 61% (n = 2,500). AID 540281, 2011;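 note: plate controls were DMSO with enzyme for no effect and buffer wells lacking enzyme for full effect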
# MG interference: colorimetric readout interference by compounds, confirmation, artefact control for Scp-1 inhibitor project, biochemical, single concentration. shares compounds with Scp-1 inhibitor. AID 540313, 2011. 2,500 tested, under 10 active. apparent inhibition (interference), % at 20 µM. Colorimetric interference counterscreen, malachite green absorbance 630 nm;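 note: compounds added after enzyme reaction finished so only phosphate colour detection is probed; plate controls were DMSO wells with completed Scp-1 reaction for no effect and substrate wells lacking enzyme for full effect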
# Scp-1 Tm shift: Scp-1 binding by thermal shift, confirmation, orthogonal assay for Scp-1 inhibitor project, biophysical, differential scanning fluorimetry. Recombinant SCP1, Sypro Orange thermal shift Tm. thermal shift relative to vanadate control, % at 40 µM. AID 540329, 2011. actives 25% (n = 1,500). shares compounds with Scp-1 inhibitor;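 active = substances whose mean melting-temperature shift, as a percentage of the reference inhibitor's shift, reaches about 5.3%, limit read from the data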;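 note: 0% = Tm of DMSO wells and 100% = Tm with sodium orthovanadate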
# * hit, by the source's call; . = no result shown.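 Rule for the calls, unless noted: active = inhibition of at least 30% at 20 µM; inactive = the rest.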
SMILES,DNMT1 block,LMPTP block,STEP inh,Scp-1 inhibitor,SUMO1-SIM PPI,Scp1 confirm,MG interference,others
CCOc1ccc(C(=O)Nc2ccc(-c3cc4ccccc4oc3=O)c(C)c2)cc1[N+](=O)[O-],20,13,4,60*,2,41*,-29,Scp-1 Tm shift=3
CN(CC(=O)Nc1cccc(F)c1)C(=O)c1ccc(N2C(=O)c3ccccc3C2=O)cc1,21,1,-3,-2,-11,.,.,
C/C=C\C=C\C(=O)N1CC2(CC(c3cccc(NC(=O)CC)c3)=NO2)C[C@H]1C(N)=O (some centres not stated),-5,-2,0,70*,26,66*,-11,Scp-1 Tm shift=-6
O=C(NNC(=O)c1ccc(NC(=O)c2ccccc2)cc1)c1ccc(F)cc1,22,48,25,39,22,.,.,
COC(=O)c1c(C)[nH]c(C(=O)C(C)OC(=O)c2cnc(C)cn2)c1C (configuration not stated),3,0,4,-5,2,.,.,
CCCCNC(=O)C[C@@H]1C[C@@]2(C(=O)OC)CCCCC=C2N(Cc2ccccc2)C1=O,.,-1,.,.,1,.,.,
CCOC(=O)NCc1ccc2c(c1)cc(C)n2C,-12,4,6,-8,-28,.,.,
O=S1(=O)CC(N2CCN(CC3CC3)CC2)CN1Cc1ccc(F)cc1 (configuration not stated),5,-4,0,.,4,.,.,
Nc1ccc2nc(SCC(=O)Nc3ccc(N4CCOCC4)c(Cl)c3)sc2c1,-10,0,-3,97*,4,-1,-5,
Cc1nn(CC(=O)Nc2ccc3c(c2)nc(CCN2CCCCC2)n3C)c(=O)c2ccccc12,6,7,3,-6,1,.,.,
NC(=O)C(CC(=O)O)NC(=O)[C@@H]1CCCNc2c(I)cc([N+](=O)[O-])cc2C(=O)N[C@@H](CO)C(=O)N[C@@H](Cc2ccc(O)cc2)C(=O)N1 (some centres not stated),10,0,3,62*,-7,43*,-13,Scp-1 Tm shift=9.8*
CCc1nc2c(OCCOc3ccc(F)cc3)cccn2c1N(C)C(=O)c1cccs1,-6,0,-1,.,7,.,.,
CC(=O)Nc1ccc2c(O)cc(S(=O)(=O)O)cc2c1,28,31,23,59*,7,46*,-14,Scp-1 Tm shift=0
C=C(Cl)COc1ccc2c(CC)cc(=O)oc2c1,5,1,-1,-8,0,.,.,
O=C(COC(=O)c1ccc(NS(=O)(=O)c2cccs2)cc1)Nc1nc2c(F)c(F)c(F)cc2s1,14,40,14,51*,9,65*,-11,Scp-1 Tm shift=26*
CC1(C)CC[C@]2(C(=O)O)CC[C@]3(C)C(=CC[C@@H]4[C@@]5(C)CC[C@H](O)C(C)(C)[C@@H]5CC[C@]43C)[C@@H]2C1,29,-14,.,-6,5,.,.,
Cc1noc(C)c1NC(=O)N(C)C[C@H]1Oc2ccc(NS(=O)(=O)c3c(C)noc3C)cc2C(=O)N([C@H](C)CO)C[C@@H]1C,1,-1,1,39,-3,.,.,
C=CCSc1nnc(NC(=O)CSc2nc(CCC)cc(=O)[nH]2)s1,-1,-1,-2,53*,0,7,-5,
CC(=O)Nc1cccc(/C(C)=N/NC(=O)c2ccc(NS(=O)(=O)c3cccs3)cc2)c1,3,-2,-1,64*,1,-18,-12,
COc1cc(NCCCn2cnc3c(OC)ncnc32)cc(OC)c1OC,10,-2,0,.,-1,.,.,
COc1ccc(-n2c(C)c3c(OC)cccc(=O)c3c2C)cc1,-12,4,1,-8,-13,.,.,
Cc1ccn2c(=O)nc(SCC(=O)NCc3ccccc3Cl)nc2c1,6,16,1,47,8,57*,-19,Scp-1 Tm shift=-2
COc1ccc(Cn2c(C3CCCCC3)nc3c(c(=O)c4ccccc4n3C)c2=O)cc1,.,.,.,87*,.,55*,-10,Scp-1 Tm shift=-29
O=C(COC(=O)c1cncc(Br)c1)NC12CC3CC(CC(C3)C1)C2,2,-1,-2,.,2,.,.,
O=C1c2cccnc2C(=O)N1CO,3,0,-1,0,-3,.,.,
SMILES,DNMT1 block,LMPTP block,STEP inh,Scp-1 inhibitor,SUMO1-SIM PPI,Scp1 confirm,MG interference,others
NS(=O)(=O)c1cccc(NC(=O)c2ccc3nc[nH]c3c2)c1,3,5,6,70*,34,67*,-7,Scp-1 Tm shift=-9
CC(=O)N(CCC(Cc1ccccc1)c1ccco1)Cc1ccco1 (configuration not stated),-9,1,1,0,3,.,.,
CCNC(=O)C1(C)CCCN(Cc2ccc(-n3ccnc3)cc2)C1 (configuration not stated),1,1,-2,.,1,.,.,
O=C(/C=C/c1ccco1)N1CCN(S(=O)(=O)c2cccs2)CC1,10,7,3,58*,-3,47*,-4,Scp-1 Tm shift=1
Cc1cc(C(=O)N/N=C/c2ccc(-c3ccc(C)c(Cl)c3)o2)n[nH]1,38,5,0,11,-3,.,.,
CCc1cccc(NC(=O)Cn2c3[n+](c4ccc(C(F)(F)F)cc42)CCCCC3)c1,0,-1,2,19,-2,.,.,
C[C@@H](O)CNC(=O)c1[nH]cnc1C(=O)N[C@H](C)c1ccccc1,-1,-2,3,.,2,.,.,
Cc1ccc(C)c(NC(=O)CSc2ncnc3nc[nH]c23)c1,1,0,0,58*,-2,-19,-16,
CCc1ccccc1NC(=O)C1CCCN1S(=O)(=O)c1ccc2c(c1)n(C)c(=O)c(=O)n2C (configuration not stated),1,-2,-1,-7,6,.,.,
COc1ccc(/[N+]([O-])=C/c2ccco2)cc1,2,-1,-2,-6,-12,.,.,
COc1ccc(S(=O)(=O)N2CCOCC2)cc1NC(=O)c1ccncc1,3,-1,-1,-12,5,.,.,
COc1ccc(NC(=O)c2cc(-c3ccco3)nc3ccccc23)cc1,12,3,8,45,-1,.,.,
CC(=O)c1ccc(NC(=O)c2cccc(N3C(=O)c4ccccc4C3=O)c2)cc1,40,55*,98*,97*,84*,48*,-13,Scp-1 Tm shift=-15
